pIC50: −log10 of the molar value. Calls of active or inactive are those of the source. The rule behind the calls is not given here.
What was measured:
[1] = Half life in mouse plasma; format: ADME, cell-free
[2] = Half life in mouse liver microsomes; format: ADME, Microsome
[3] = Kinetic solubility in neutral buffer; format: physicochemical
Outline: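 Kinetic solubility measured in aqueous buffer at pH 7.4.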

[4] = biological target: T1, DNA topoisomerase 2-alpha (Homo sapiens, UniProt P11388); experiment: Poison activity at human topo2alpha assessed as induction of accumulation of topo-2/DNA cleavage complex formation at 200 uM using […] plasmid incubated for 6 mins by SYBR safe DNA stain based cleavage complex formation assay
T1 sequence (P11388 whole entry): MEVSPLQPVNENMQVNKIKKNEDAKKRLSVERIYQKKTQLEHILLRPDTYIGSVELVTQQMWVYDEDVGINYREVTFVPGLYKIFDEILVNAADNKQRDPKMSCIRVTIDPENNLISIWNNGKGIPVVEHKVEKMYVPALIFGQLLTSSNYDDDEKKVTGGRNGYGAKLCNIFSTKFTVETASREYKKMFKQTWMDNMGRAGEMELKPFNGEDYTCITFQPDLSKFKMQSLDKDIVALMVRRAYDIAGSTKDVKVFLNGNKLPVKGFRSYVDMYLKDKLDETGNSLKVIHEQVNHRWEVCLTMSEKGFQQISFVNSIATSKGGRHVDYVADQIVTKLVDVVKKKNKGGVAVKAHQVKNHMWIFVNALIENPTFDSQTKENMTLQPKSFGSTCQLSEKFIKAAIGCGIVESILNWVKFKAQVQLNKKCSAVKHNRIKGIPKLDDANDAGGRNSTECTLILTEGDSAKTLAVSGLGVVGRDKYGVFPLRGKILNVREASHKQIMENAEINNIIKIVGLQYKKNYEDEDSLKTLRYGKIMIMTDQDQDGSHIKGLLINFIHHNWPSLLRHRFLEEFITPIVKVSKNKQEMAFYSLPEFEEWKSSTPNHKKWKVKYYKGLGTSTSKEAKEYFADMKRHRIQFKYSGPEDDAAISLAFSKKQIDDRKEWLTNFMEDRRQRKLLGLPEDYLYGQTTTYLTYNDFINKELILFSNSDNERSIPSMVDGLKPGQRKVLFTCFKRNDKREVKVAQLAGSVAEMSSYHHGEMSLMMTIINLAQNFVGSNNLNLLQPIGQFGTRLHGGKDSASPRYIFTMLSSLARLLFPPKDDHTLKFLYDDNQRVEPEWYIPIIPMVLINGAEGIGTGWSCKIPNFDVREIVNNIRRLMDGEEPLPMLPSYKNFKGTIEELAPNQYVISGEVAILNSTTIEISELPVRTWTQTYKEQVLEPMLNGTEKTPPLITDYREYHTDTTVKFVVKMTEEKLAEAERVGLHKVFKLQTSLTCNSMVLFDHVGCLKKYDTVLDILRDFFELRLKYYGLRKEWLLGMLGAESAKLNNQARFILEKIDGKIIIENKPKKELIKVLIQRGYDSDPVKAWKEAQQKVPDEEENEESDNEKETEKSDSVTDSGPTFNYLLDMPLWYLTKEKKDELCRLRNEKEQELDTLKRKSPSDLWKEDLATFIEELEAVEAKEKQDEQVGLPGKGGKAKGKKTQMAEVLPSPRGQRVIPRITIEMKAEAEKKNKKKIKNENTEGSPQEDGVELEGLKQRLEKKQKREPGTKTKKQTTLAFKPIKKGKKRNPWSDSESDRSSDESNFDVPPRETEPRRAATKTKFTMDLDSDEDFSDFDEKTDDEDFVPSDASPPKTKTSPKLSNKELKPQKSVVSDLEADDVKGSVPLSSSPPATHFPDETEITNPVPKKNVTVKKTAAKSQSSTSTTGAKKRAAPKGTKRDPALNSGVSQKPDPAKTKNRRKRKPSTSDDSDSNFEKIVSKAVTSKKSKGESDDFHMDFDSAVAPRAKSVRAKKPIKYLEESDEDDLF
Outline: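 Test compound at 200 μM was incubated with 1 U topoisomerase II and 500 ng […] plasmid for 6 min at 37 °C, with 1% DMSO final; vehicle and no-enzyme lanes served as controls. Products were run on a 1% agarose gel with SYBR Safe stain. The band intensity of linear DNA (form III) was quantified and normalized.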

[5] = Plasma concentration in mouse at 10 mg/kg, po after 1 hr; format: ADME, organism-based
Outline: (§1)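 Mice dosed orally at 10 mg/kg, with n = 3 animals per time point. Plasma concentration was followed over time, with sampling to at least 6 h.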

[6] = Plasma concentration in mouse at 10 mg/kg, po after 6 hrs; format: ADME, organism-based; outline: as §1
[7] = biological target: T1, DNA topoisomerase 2-alpha; experiment: Inhibition of human topo2alpha by plasmid relaxation assay

| SMILES | half-life [1] [h] | half-life [2] [h] | Kinetic_solubility [3] [µM] | Activity [4] | concentration at 1 h [5] [ng/mL] | concentration at 6 h [6] [ng/mL] | pIC50 [7] |
| --- | --- | --- | --- | --- | --- | --- | --- |
| COc1cccc(CCNC(=O)c2c(O)n(-c3ccccc3)c(=S)n(-c3ccccc3)c2=O)c1 | > 2 | > 1 | – | – | – | – | – |
| CC(F)(F)c1cccc(NC(=O)c2c(O)n(-c3ccccc3)c(=S)n(-c3ccccc3)c2=O)c1 | > 2 | > 1 | – | – | – | – | – |
| CC(C)Oc1cccc(NC(=O)c2c(O)n(-c3ccccc3)c(=S)n(-c3ccccc3)c2=O)c1 | > 2 | > 1 | – | – | – | – | – |
| O=C(Nc1cccc(C(F)F)c1)c1c(O)n(-c2ccccc2)c(=S)n(-c2ccccc2)c1=O | > 2 | > 1 | 238 | Active | – | – | – |
| O=C(Nc1cccc(OC(F)F)c1)c1c(O)n(-c2ccccc2)c(=S)n(-c2ccccc2)c1=O | > 2 | > 1 | 208 | Active | – | – | – |
| O=C(Nc1cccc(OC(F)(F)F)c1)c1c(O)n(-c2ccccc2)c(=S)n(-c2ccccc2)c1=O | > 2 | > 1 | 224 | Active | 400 | 400 | – |
| O=C1NC(=S)NC(=O)C1C(=O)Nc1ccccc1 [MERBARONE] | – | – | – | – | – | – | 4.40 |

— ChEMBL document CHEMBL4342496, “Design, Synthesis, Dynamic Docking, Biochemical Characterization, and in Vivo Pharmacokinetics Studies of Novel Topoisomerase II Poisons with Promising Antiproliferative Activity” (J Med Chem, 2020)
